DDE Tn6 FP inh – inhibitors of Tn6 peptide binding to fibrin DD(E), primary screen, biochemical, fluorescence polarization, human fibrin, Tn6 probe | Fibrinogen beta chain (Homo sapiens), P02675 | Fibrin DD(E) TRITC-Tn6 fluorescence polarization displacement | inhibition, % at 8.3 µM | hit rate 0.21% among 370,000;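 active = inhibition above a per-campaign cutoff: mean of compounds within control limits plus 3 SD, cut at about 15% in these data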;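 note: 0% = median of all compound wells on the plate and 100% = blocking peptide control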
Target sequence (P02675 whole entry, looked up): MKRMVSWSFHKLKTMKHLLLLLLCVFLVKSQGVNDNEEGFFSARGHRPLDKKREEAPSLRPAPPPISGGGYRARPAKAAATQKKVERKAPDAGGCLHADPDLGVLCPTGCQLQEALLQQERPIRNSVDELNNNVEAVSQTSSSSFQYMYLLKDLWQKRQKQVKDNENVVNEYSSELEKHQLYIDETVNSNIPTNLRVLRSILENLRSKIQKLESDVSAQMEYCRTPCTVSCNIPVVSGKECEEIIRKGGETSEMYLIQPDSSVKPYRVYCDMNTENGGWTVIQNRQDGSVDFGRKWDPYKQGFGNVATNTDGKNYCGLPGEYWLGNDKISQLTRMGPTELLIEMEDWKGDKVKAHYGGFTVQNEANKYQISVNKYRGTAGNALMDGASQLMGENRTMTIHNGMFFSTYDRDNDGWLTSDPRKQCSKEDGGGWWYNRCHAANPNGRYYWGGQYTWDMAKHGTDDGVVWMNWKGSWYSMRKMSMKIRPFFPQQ
CRFBP-R2 agonist – agonists of CRF-BP/CRF-R2 complex, primary screen, cell-based, HEK293, calcium dye fluorescence, uHTS; CRF-binding protein / CRF receptor 2 complex (human); calcium dye fluorescence (FLIPR); percent of saturating CRF peptide response; activation, % at 13.2 µM; hit rate 0.46% among 350,000;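 active = activation of at least 50%, plus an integration ratio under a set limit after plate pattern correction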;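 note: plate controls were neutral control wells without compound for no effect and CRF at EC100 for full effect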
DDE Tn7 FP inh – inhibitors of Tn7 peptide binding to fibrin DD(E), primary screen, biochemical, fluorescence polarization, human fibrin, Tn7 probe; Fibrinogen beta chain (Homo sapiens), P02675; FP displacement of FITC-Tn7 peptide from fibrin DD(E); 0% = median of compound wells per plate; hit rate 0.13% among 370,000; AID 720508, 2013; inhibition, % at 8.3 µM;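 active = inhibition above the mean of compounds falling within the control limits plus 3 SD of them, cut at about 14% in these data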;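 note: 0% = plate median of compound wells and 100% = 10 µM Aha-Tn7 peptide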
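Assay system: human fibrin DD(E) protein / Input: 2 µM fibrin DD(E) / Benchmarks: high control of 10 µM Aha-Tn7 peptide / Measured by: fluorescence polarization of the labelled Tn7 tracer / Medium: Tris buffer with calcium and detergent, pH 7.8 / Timing: 10 min compound pre-incubation, 3 h probe incubation at room temperature / Repeats: one replicate per compound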
CRFR2-BP antag – antagonists of CRF-BP/CRF-R2 complex, primary screen, cell-based, HEK293, calcium dye fluorescence, uHTS; hit rate 0.59% among 350,000; inhibition, % at 11.8 µM; CRF-induced calcium fluorescence;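 active = inhibition of the ligand-induced calcium signal above about 50% at the single tested concentration, limit read from the data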
Numbers without * were called inactive; i = inactive; · = not tested or not shown. A selection: hits, their analogues and other compounds. The true share with any hit is near 1.3%.

SMILES	DDE Tn6 FP inh	CRFBP-R2 agonist	DDE Tn7 FP inh	CRFR2-BP antag
Cc1ccc(OCCC(=O)O)cc1	0	-1	4	85*
C=CCN1C(=O)c2n[nH]c(C(C)C)c2C1c1ccc(C)cc1 (stereo not given)	1	·	0	·
O=C(Nc1cccc(S(=O)(=O)N2CCCCC2)c1)c1ccccc1NS(=O)(=O)c1ccc(F)cc1	2	64*	-1	85*
COc1ccc(C(CC(=O)NCc2ccco2)c2ccc(F)cc2)cc1 (stereo not given)	6	-1	1	-3
Cc1ccc(C)c(NC(=O)c2ccccc2NS(=O)(=O)c2cc([N+](=O)[O-])ccc2C)c1	1	63*	-8	78*
O=C1CCC[C@H]2C[C@H](NCc3ccco3)CC[C@]23CCCN13	3	·	3	·
NC(=O)c1c(N)[nH]c(C(=O)c2ccccc2)c1-c1cccc2ccccc12	-5	·	2	·
Fc1ccc(OCCCCCn2ccnc2)cc1	1	1	1	55*
CC(=O)N1CCN(C2=Nc3ccccc3Sc3ccccc32)CC1	-5	·	5	·
COc1cccc(NC(=O)CN(C)C(=O)CN2C(=O)NC3(CCCC3)C2=O)c1	-8	-1	5	18
COc1cccc(-c2cc(C(C)=O)c3n(c2=O)CCC3)c1OC	4	·	-2	·
CCN(CC)c1ccc(/C=C(/C#N)C(=O)NC(C)C)o1	-5	40	-18	-27
CC(C)OCCCNC(=O)Cn1ncc2c(=O)oc3ccccc3c21	4	0	4	10
CCOC(=O)c1cc(C#N)c(N2CCN(c3ccccn3)CC2)nc1-c1ccccc1	0	6	2	54*
Cc1ccc(Sc2ccc(CO)cc2[N+](=O)[O-])cc1	5	-1	-3	51*
CC(=O)Nc1ccc(OCCC[n+]2ccccc2)cc1	-7	1	8	7
COCCCN1C(=O)[C@H](CC(=O)N2CCSCC2)[C@]2(C(=O)OC)CCCCC=C12	2	·	0	·
COc1cc(/C=C(\C#N)c2nc3ccc(C)cc3[nH]2)c([N+](=O)[O-])cc1OC	-5	24	2	-70
Cc1ccc(-c2nnc(SCC(=O)Nc3ccc(F)cc3F)n2Cc2ccco2)cc1	-2	·	0	·
CC(/C=C/c1ccccc1)=N\NC(=O)c1ccc2c(c1)OCCO2	3	-1	1	5
CC(=O)c1ccc(NC(=O)CCc2nnc3ccc(N4CCC5(CC4)OCCO5)nn23)cc1	-4	1	5	65*
Cn1c(=O)c(NCCO)c2c3c(cccc31)C(=O)c1ccccc1-2	37*	865	-8	i
COC(=O)C1CC(Cl)CN1c1ncc(C(F)(F)F)cc1Cl (stereo not given)	5	-2	-1	52*
Cc1c(NC2=C(Cl)C(=O)N(c3ccccc3Cl)C2=O)c(=O)n(-c2ccccc2)n1C	1	2	-4	53*
CC(Sc1nnc(Cc2cccs2)n1C1CC1)C(=O)NC1CCS(=O)(=O)C1 (stereo not given)	-3	1	4	63*
SMILES	DDE Tn6 FP inh	CRFBP-R2 agonist	DDE Tn7 FP inh	CRFR2-BP antag
O=C(CS(=O)c1ccc(C(F)(F)F)cc1[N+](=O)[O-])Oc1ccccc1 (stereo not given)	-3	-1	0	-18
O=C(Cn1cnc2ccccc2c1=O)N1CCN(C(=O)C2CCCO2)CC1 (stereo not given)	5	·	-6	·
Cc1ccc(S(=O)(=O)NCc2ccncc2)c(C)c1C	-1	53*	2	-8
COc1cc2ccccc2cc1C(=O)N/N=C/c1ccc2c(c1)OCO2	2	-1	1	53*
COc1ccc(Cn2c(C)cc(O)cc2=O)cc1	-1	·	-2	·
Cc1c(C(=O)O)sc(S(=O)(=O)N2CCN(C(=O)Cc3ccc(F)cc3)CC2)c1C(=O)O	5	-1	6	52*
Nc1ccc2nc(CCc3ccccc3)[nH]c2c1	-8	0	1	11
C=CCN1C(=O)[C@@H](CC(=O)N2CCCC2)[C@]2(C(=O)OC)CCCCC=C12	6	·	-8	·
Cc1ccc(S(=O)(=O)/N=C2/NC(=O)/C(=C/c3ccc(Br)o3)S2)cc1	-8	-2	-6	55*
Cc1cc(C)cc(NC(=O)NCCCN2CCN(c3ccc(F)cc3)CC2)c1	-5	·	-5	·
Cc1ccc(CSCC(=O)Nc2cc(S(=O)(=O)N3CCOCC3)ccc2OC(C)C)cc1	8	0	9	64*
Cc1cc(NC(=O)Cc2cn(Cc3ccccc3)c3ccccc23)ccc1Oc1cccnc1	-14	·	6	·
Cc1ccccc1Cn1ccc(NC(=O)c2cc3ncc(Br)cn3n2)n1	-5	-1	-8	66*
CCC(=O)NC(=S)NNC(=O)c1ccc(OC)cc1	-1	-4	2	32
Cc1cccc(Cn2cc(CN3CC(N(C)CCOC(=O)c4cc(C)cc(C)c4)CS3(=O)=O)nn2)c1 (stereo not given)	-5	·	-2	·
Cc1ccc(-n2nc3c(c2NC(=O)c2ccc(OC(C)C)cc2)CS(=O)C3)cc1 (stereo not given)	5	-1	2	68*

Screening data: PubChem, several laboratories
